24 compounds from ChEMBL document CHEMBL1152933, “Synthesis and evaluation of novel 7-azaindazolyl-indolyl-maleimide derivatives as antitumor agents and protein kinase C inhibitors” (Bioorg Med Chem, 2009) can be followed below.

Assay [1] is described as follows: Inhibition of PKC by […] assay. A digest of the protocol: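 Recombinant PKC was incubated with reaction mixture containing a fluorescent PepTag PKC-specific peptide substrate at 30 °C for 30 min, then stopped by boiling. Phosphorylated (−1) and nonphosphorylated (+1) peptide were separated on 0.8% agarose in 50 mM Tris-HCl pH 8.0 at 100 V for 15 min and visualized under UV. IC50 values are means of three experiments.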

In the next assay the test system is SMMC-7721. Nature of the assay: Antiproliferative activity against human SMMC7721 cells after 48 hrs by MTT assay. In kind it is functional, cell-based. The following applies: SMMC-7721, 48 h. A digest of the protocol:
(§1)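 MTT assay after 48 h incubation with compound. MTT (5.0 mg/mL stock in RPMI-1640) was added and incubated a further 4 h at 37 °C. Formazan was dissolved in DMSO and absorbance read at 570 nm. IC50 is the concentration giving 50% decrease in cell growth, computed from dose-effect analysis. Triplicate wells, three independent experiments, values are means.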
Background: Tetrazolium assays rely on reduction of a dye to a coloured formazan, in cell work by metabolically active cells.

Another assay has as its system KB. Nature of the assay: Antiproliferative activity against human KB cells after 48 hrs by MTT assay. In kind it is functional, cell-based. A digest of the protocol:
as §1

In another assay the test system is A549. In words: Antiproliferative activity against human A549 cells after 48 hrs by MTT assay. In kind it is functional, cell-based. The conditions noted are these: A549, 48 h. In outline:
as §1

Another assay has as its system K562. Nature of the assay: Antiproliferative activity against human K562 cells after 48 hrs by MTT assay. In kind it is functional, cell-based. The following applies: K562, 48 h. A digest of the protocol: as §1
A short description of assay [2]: Antiproliferative activity against human ECA109 cells after 48 hrs by MTT assay. Type of assay: functional, cell-based. The conditions noted are these: ECa-109, 48 h. In outline: as §1

Broadly, the IC50 is the concentration at which inhibition is half-maximal. As for `Cn1cc(C2=C(c3nn(CCCn4ccnc4)c4ncccc34)C(=O)NC2=O)c2ccccc21`, the half-inhibitory concentration (IC50) was 0.9 µM in assay [1]; over 100 µM in the assay with SMMC-7721; over 100 µM with KB; over 100 µM in the assay on A549; 13.8 µM with K562; over 100 µM in assay [2].

Turning to `Cn1cc(C2=C(c3nn(CCn4ccnc4)c4ncccc34)C(=O)N(c3ccccc3)C2=O)c2ccccc21`, the IC50 in assay [1] was over 10 µM; in the assay with SMMC-7721, over 100 µM; in the assay with KB, over 100 µM; in the assay on A549, 43.1 µM; in the assay with K562 it was 26.4 µM; in assay [2] it was 8.77 µM.

Regarding `Cn1cc(C2=C(c3nn(CCCN4CCCCC4)c4ncccc34)C(=O)NC2=O)c2ccccc21`, the IC50 in assay [1] is 0.65 µM; in the assay with SMMC-7721, 7.67 µM; in the assay on KB, 98 µM; with A549 it was over 100 µM; in the assay on K562, 5.96 µM; in assay [2], 42.3 µM.

On to `Cn1cc(C2=C(c3nn(CCCN4CCCCC4)c4ncccc34)C(=O)N(c3ccccn3)C2=O)c2ccccc21`, for which the half-inhibitory concentration (IC50) in assay [1] is over 10 µM; with SMMC-7721, over 100 µM; with KB, over 100 µM; with A549 it was over 100 µM; in the assay on K562 it was over 100 µM; in assay [2], 7.3 µM.

As for `Cn1cc(C2=C(c3n[nH]c4ncccc34)C(=O)NC2=O)c2ccccc21`, the IC50 in assay [1] is over 10 µM; with SMMC-7721, over 100 µM; in the assay with KB it was 62 µM; in the assay with A549, over 100 µM; in the assay on K562 it was over 100 µM; in assay [2] it was 46.1 µM.

Consider `CN(C)CCCn1nc(C2=C(c3cn(C)c4ccccc34)C(=O)N(c3ccccc3)C2=O)c2cccnc21`, for which the IC50 in assay [1] was over 10 µM; with SMMC-7721, 31.2 µM; in the assay with KB, 14.1 µM; in the assay with A549, 13 µM; in the assay with K562 it was 1.7 µM; in assay [2] it was 5.84 µM.

Consider `CN(C)CCCn1nc(C2=C(c3cn(C)c4ccccc34)C(=O)NC2=O)c2cccnc21`, for which the IC50 in assay [1] is 0.72 µM; with SMMC-7721 it was over 100 µM; in the assay with KB it was over 100 µM; with A549, over 100 µM; in the assay on K562, 50.4 µM; in assay [2], over 100 µM.

Turning to `Cn1cc(C2=C(c3n[nH]c4ncccc34)C(=O)N(c3ccccc3)C2=O)c2ccccc21`, the half-inhibitory concentration (IC50) is over 10 µM in assay [1]; over 100 µM in the assay with SMMC-7721; over 100 µM with KB; over 100 µM in the assay with A549; 3.26 µM in the assay on K562; over 100 µM in assay [2].

Take `Cn1cc(C2=C(c3nn(CCCCn4ccnc4)c4ncccc34)C(=O)NC2=O)c2ccccc21`: the IC50 is 0.86 µM in assay [1]; 29.2 µM in the assay on SMMC-7721; over 100 µM in the assay with KB; 2.38 µM with A549; 31.8 µM with K562; 23.5 µM in assay [2].

Consider `Cn1cc(C2=C(c3nn(CCCCn4ccnc4)c4ncccc34)C(=O)N(c3ccccc3)C2=O)c2ccccc21`, for which the IC50 was over 10 µM in assay [1]; 1.76 µM in the assay on SMMC-7721; 47.3 µM in the assay on KB; 21.7 µM in the assay with A549; 5.03 µM with K562; 7.54 µM in assay [2].

With `Cn1cc(C2=C(c3nn(CCCn4cccc4)c4ncccc34)C(=O)NC2=O)c2ccccc21`, the concentration for half-maximal inhibition (IC50) was 1.1 µM in assay [1]; over 100 µM with SMMC-7721; over 100 µM in the assay with KB; over 100 µM in the assay with A549; 21.6 µM in the assay with K562; over 100 µM in assay [2].

`Cn1cc(C2=C(c3nn(CCCO)c4ncccc34)C(=O)NC2=O)c2ccccc21`: the IC50 was 3.15 µM in assay [1]; over 100 µM with SMMC-7721; over 100 µM in the assay on KB; over 100 µM in the assay on A549; 85.8 µM with K562; over 100 µM in assay [2].

For `CN1CCN(CCCn2nc(C3=C(c4cn(C)c5ccccc45)C(=O)NC3=O)c3cccnc32)CC1`, the concentration for half-maximal inhibition (IC50) in assay [1] was 1.86 µM; with SMMC-7721, over 100 µM; in the assay with KB it was over 100 µM; with A549, over 100 µM; in the assay on K562 it was 46.7 µM; in assay [2], over 100 µM.

For `Cn1cc(C2=C(c3n[nH]c4ncccc34)C(=O)N(c3cccc4ccccc34)C2=O)c2ccccc21`, the half-maximal inhibitory concentration (IC50) in assay [1] is over 10 µM; with SMMC-7721, over 100 µM; in the assay on KB, over 100 µM; in the assay with A549, over 100 µM; in the assay with K562, over 100 µM; in assay [2], over 100 µM.

Consider `Cn1cc(C2=C(c3nn(CCn4ccnc4)c4ncccc34)C(=O)NC2=O)c2ccccc21`, for which the concentration for half-maximal inhibition (IC50) in assay [1] was 9.1 µM; in the assay with SMMC-7721, over 100 µM; in the assay on KB, over 100 µM; in the assay with A549, over 100 µM; in the assay with K562, over 100 µM; in assay [2] it was over 100 µM.

Consider `Cn1cc(C2=C(c3nn(CCCn4cccc4)c4ncccc34)C(=O)N(c3ccccc3)C2=O)c2ccccc21`, for which the IC50 in assay [1] was over 10 µM; with SMMC-7721 it was over 100 µM; in the assay with KB it was over 100 µM; in the assay with A549, over 100 µM; in the assay with K562, 36.6 µM; in assay [2], over 100 µM.

For `Cn1cc(C2=C(c3nn(CCCn4ccnc4)c4ncccc34)C(=O)N(c3ccccc3)C2=O)c2ccccc21`, the IC50 in assay [1] is over 10 µM; with SMMC-7721, 34.8 µM; with KB it was 6.8 µM; in the assay with A549, 1.56 µM; with K562 it was 5.51 µM; in assay [2], 1.44 µM.

As to `Cn1cc(C2=C(c3nn(CCCn4cncn4)c4ncccc34)C(=O)N(c3ccccc3)C2=O)c2ccccc21`, the IC50 was over 10 µM in assay [1]; over 100 µM in the assay on SMMC-7721; over 100 µM with KB; over 100 µM with A549; over 100 µM in the assay with K562; over 100 µM in assay [2].

Consider `Cn1cc(C2=C(c3nn(CCCn4cncn4)c4ncccc34)C(=O)NC2=O)c2ccccc21`, for which the IC50 in assay [1] was 2.2 µM; in the assay on SMMC-7721 it was over 100 µM; in the assay on KB, over 100 µM; in the assay on A549, over 100 µM; in the assay with K562 it was over 100 µM; in assay [2], over 100 µM.

On to `O=C1NC(=O)C(c2c[nH]c3ccccc23)=C1c1c[nH]c2ccccc12` [RO-316233], for which the half-inhibitory concentration (IC50) is 0.35 µM in assay [1]; over 100 µM with SMMC-7721; 53.8 µM in the assay with KB; 56.6 µM in the assay with A549; 17.5 µM in the assay on K562; 83.5 µM in assay [2].

For `COc1ccc(N2C(=O)C(c3cn(C)c4ccccc34)=C(c3nn(CCCN4CCCCC4)c4ncccc34)C2=O)cc1`, the IC50 in assay [1] was over 10 µM; in the assay with SMMC-7721, 1.74 µM; with KB, 44 µM; with A549, 30.3 µM; in the assay on K562, over 100 µM; in assay [2] it was 3.34 µM.

For `Cn1cc(C2=C(c3nn(CCCN4CCOCC4)c4ncccc34)C(=O)NC2=O)c2ccccc21`, the IC50 in assay [1] was 5.95 µM; with SMMC-7721 it was over 100 µM; with KB, over 100 µM; in the assay on A549, over 100 µM; with K562 it was over 100 µM; in assay [2], over 100 µM.

Take `Cn1cc(C2=C(c3nn(CCCN4CCCCC4)c4ncccc34)C(=O)N(c3cccc4ccccc34)C2=O)c2ccccc21`: the IC50 is over 10 µM in assay [1]; 0.22 µM in the assay on SMMC-7721; 13.4 µM in the assay on KB; 2.82 µM in the assay on A549; 3.18 µM in the assay on K562; 1.83 µM in assay [2].

For the compound `Cn1cc(C2=C(c3nn(CCCN4CCCCC4)c4ncccc34)C(=O)N(c3ccc(Cl)cc3)C2=O)c2ccccc21`, the half-maximal inhibitory concentration (IC50) in assay [1] is over 10 µM; with SMMC-7721 it was over 100 µM; in the assay with KB, over 100 µM; in the assay on A549, 28.7 µM; with K562 it was 1.8 µM; in assay [2], over 100 µM.
